Among the data in ChEMBL document CHEMBL1148018, “Discovery and SAR development of thienopyridones: a class of small molecule AMPK activators” (Bioorg Med Chem Lett, 2007) are Activity and EC50 values, retold here.

pEC50: −log10 of the molar value. Calls of active or inactive are those of the source. The calls are words filed in the database; no cut-off is given here.

One assay is filed under the species Rattus norvegicus. Kind of assay: (§1) Activation of AMPK in rat liver assessed as SAMS peptide phosphorylation. It counts as functional, tissue-based. An outline of the steps:
(§2)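 Kinase activity is read as phosphorylation of the SAMS peptide substrate. Substrate concentration is 20 in standard assays and 100 in additivity assays.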
Take `COc1c(C#N)c(=O)[nH]c2scc(-c3ccccc3)c12`: the result was inactive.

With `O=c1cc(O)c2c(-c3ccccc3)csc2[nH]1`, the outcome was inactive.

Turning to `N#Cc1c(O)c2c(-c3ccccc3)c(-c3ccccc3O)sc2[nH]c1=O`, the outcome was inactive.

Consider `Cn1c(=O)c(C#N)c(O)c2c(-c3ccc(Cl)cc3)csc21`, for which the outcome was inactive.

On to `Cn1c(=O)c(C#N)c(O)c2c(-c3ccc(Br)cc3)c(F)sc21`, for which the result was inactive.

On to `Cn1c(=O)c(C#N)c(O)c2c(-c3ccccc3)csc21`, for which the result was inactive.

In the case of `N#Cc1c(O)c2c(-c3ccccc3)c([N+](=O)[O-])sc2[nH]c1=O`, the outcome was inactive.

With `Cn1c(=O)c(C#N)c(N)c2c(-c3ccc(Br)cc3)csc21`, the outcome was inactive.

For `O=c1[nH]c2scc(-c3ccccc3)c2c(O)c1-c1ccccc1`, the result was inactive.

With `CN(C)c1c(O)c2c(-c3ccccc3)csc2[nH]c1=O`, the result was inactive.

Test system in a further assay: not listed separately
Described as §1. It counts as functional, tissue-based. An outline of the steps:
as §2
Regarding `COC(=O)c1c(O)c2c(-c3ccccc3)csc2[nH]c1=O`, the pEC50 (commonly the EC50 on a negative log10 scale, so that one unit is a factor of ten) was 3.76.

On to `N#Cc1c(O)c2c(-c3ccccc3)c(Br)sc2[nH]c1=O`, for which the pEC50 is 5.24.

Turning to `O=c1[nH]c2scc(-c3ccccc3)c2c(O)c1-c1cccs1`, the pEC50 is 3.74.

Regarding `N#Cc1c(O)c2c(-c3ccc(O)cc3)csc2[nH]c1=O`, the pEC50 was 4.70.

As for `N#Cc1c(O)c2c(-c3ccc(F)cc3)c(Br)sc2[nH]c1=O`, the pEC50 was 5.00.

`N#Cc1c(O)c2c(-c3ccc4c(c3)OCO4)csc2[nH]c1=O`: the pEC50 was 4.70.

`N#Cc1c(O)c2c(-c3ccc(F)cc3)csc2[nH]c1=O`: the pEC50 was 4.08.

`COc1cccc(-c2c(O)c3c(-c4ccccc4)csc3[nH]c2=O)c1`: the pEC50 is 3.74.

With `COCOc1ccc(-c2csc3[nH]c(=O)c(C#N)c(O)c23)cc1`, the pEC50 was 5.10.

As for `N#Cc1c(O)c2c(-c3ccccc3)csc2[nH]c1=O`, the pEC50 was 4.42.

With `N#Cc1c(O)c2c(-c3ccccc3)c(Cl)sc2[nH]c1=O`, the pEC50 is 5.43.

Turning to `N#Cc1c(O)c2c(-c3ccc(Cl)cc3)csc2[nH]c1=O`, the negative-log EC50 (pEC50) is 4.09.

Turning to `N#Cc1c(O)c2c(-c3ccc(Br)cc3)csc2[nH]c1=O`, the pEC50 is 4.14.

Take `N#Cc1c(O)c2c(-c3cccc(O)c3)csc2[nH]c1=O`: the pEC50 was 4.42.

As to `N#Cc1c(O)c2c(-c3ccc(O)cc3)c(Cl)sc2[nH]c1=O`, the pEC50 is 5.70.

Take `C=CCc1ccc(-c2csc3[nH]c(=O)c(C#N)c(O)c23)cc1`: the pEC50 was 4.40.

Consider `COC(=O)c1ccc(-c2csc3[nH]c(=O)c(C#N)c(O)c23)cc1`, for which the pEC50 is 4.26.

Regarding `O=c1[nH]c2scc(-c3ccccc3)c2c(O)c1Cl`, the pEC50 was 4.06.
